Experimental data reported in ChEMBL document CHEMBL1121772, “Synthesis and beta-lactamase inhibitory properties of 2 beta-(chloromethyl)-2 alpha-methylpenam-3 alpha-carboxylic acid 1,1-dioxide” (1981).
Converted amounts (≈) assume the structure as drawn.

Key:
Format in all cases: functional
Escherichia coli [1] = assay: Minimum inhibitory activity against Escherichia coli A21223
Procedure, shortened: (§1)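 MICs by agar dilution: organisms were inoculated onto drug-containing agar plates with a multipoint replicating device.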

Staphylococcus aureus [2] = assay: Minimum inhibitory activity against Staphylococcus aureus A9606; procedure, shortened: as §1
Escherichia coli [3] = assay: Minimum inhibitory activity against Escherichia coli A9675; procedure, shortened: as §1
Staphylococcus aureus [4] = assay: Minimum inhibitory activity against Staphylococcus aureus A20309; procedure, shortened: as §1
Staphylococcus aureus [5] = assay: Minimum inhibitory activity against Staphylococcus aureus A15091; procedure, shortened: as §1
Mus musculus [6] = organism: Mus musculus; assay: Beta-lactamase inhibitory activity against Staphylococcus aureus A20379 using oral mouse protection test in mice; details: read-out: PD50
Procedure, shortened: (§2)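 Challenge organisms suspended in mucin (2 or 4%) and injected ip into 18-24 g Swiss-Webster (ICR strain) mice. Oral treatment given at 0 and 2 h postchallenge. Observation ran 5 days, and PD50 was calculated by the Spearman-Karber method.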

Mus musculus [7] = organism: Mus musculus; assay: Beta-lactamase inhibitory activity against Escherichia coli A21223 using oral mouse protection test in mice; details: read-out: PD50; procedure, shortened: as §2
Mus musculus [8] = organism: Mus musculus; assay: Beta-lactamase inhibitory activity against Staphylococcus aureus A9606 using oral mouse protection test in mice; details: for ED50: Mus musculus, po, read-out: PD50; procedure, shortened: as §2
Mus musculus [9] = organism: Mus musculus; assay: Beta-lactamase inhibitory activity against Staphylococcus aureus A15091 using oral mouse protection test in mice; details: read-out: PD50; procedure, shortened: as §2
[10] = molecular target: Beta lactamase TEM-1 (Klebsiella pneumoniae) (UniProt Q7B899); assay: Beta-lactamase inhibitory activity from Klebsiella pneumoniae A20634(TEM) and minimum protective concentration was reported
[11] = molecular target: Beta-lactamase (Staphylococcus aureus) (UniProt P00807); assay: Beta-lactamase inhibitory activity from Staphylococcus aureus A9606 and minimum protective concentration was reported
[12] = molecular target: Metallo-beta-lactamase type 2 (Bacteroides fragilis) (UniProt P25910); assay: Beta-lactamase inhibitory activity from […] A-22,695 and minimum protective concentration was reported
Sequence of Metallo-beta-lactamase type 2 (Bacteroides fragilis) (P25910 whole entry): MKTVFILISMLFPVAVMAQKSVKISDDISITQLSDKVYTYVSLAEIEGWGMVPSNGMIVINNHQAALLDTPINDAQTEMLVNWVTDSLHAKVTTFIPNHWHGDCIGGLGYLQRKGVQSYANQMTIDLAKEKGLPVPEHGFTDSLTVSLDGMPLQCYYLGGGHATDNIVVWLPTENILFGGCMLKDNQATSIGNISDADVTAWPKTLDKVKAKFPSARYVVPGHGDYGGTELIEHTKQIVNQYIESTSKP

Sequence of Beta-lactamase (Staphylococcus aureus) (P00807 whole entry): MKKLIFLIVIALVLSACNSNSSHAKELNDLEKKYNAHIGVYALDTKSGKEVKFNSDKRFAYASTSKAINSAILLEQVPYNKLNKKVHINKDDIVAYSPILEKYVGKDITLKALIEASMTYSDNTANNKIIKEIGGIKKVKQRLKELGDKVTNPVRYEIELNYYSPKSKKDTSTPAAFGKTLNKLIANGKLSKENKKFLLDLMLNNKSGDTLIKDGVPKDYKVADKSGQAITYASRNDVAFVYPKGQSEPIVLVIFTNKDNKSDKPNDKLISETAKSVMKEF
Sequence of Beta lactamase TEM-1 (Klebsiella pneumoniae) (Q7B899 as listed by the source): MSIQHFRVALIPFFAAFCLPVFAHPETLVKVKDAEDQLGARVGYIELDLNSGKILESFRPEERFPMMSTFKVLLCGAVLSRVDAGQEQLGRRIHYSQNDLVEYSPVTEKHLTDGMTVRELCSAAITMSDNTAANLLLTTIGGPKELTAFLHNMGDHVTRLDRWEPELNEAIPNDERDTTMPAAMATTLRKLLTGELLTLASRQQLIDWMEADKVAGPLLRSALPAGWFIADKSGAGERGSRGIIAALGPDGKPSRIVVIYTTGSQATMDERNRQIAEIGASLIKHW

SMILES	MIC (Escherichia coli [1])	MIC (Staphylococcus aureus [2])	MIC (Escherichia coli [3])	MIC (Staphylococcus aureus [4])	MIC (Staphylococcus aureus [5])	ED50 (Mus musculus [6])	ED50 (Mus musculus [7])	ED50 (Mus musculus [8])	ED50 (Mus musculus [9])	MPC [10]	MPC [11]	MPC [12]	PD50 (Mus musculus [8])
CC1(C)S[C@@H]2[C@H](NC(=O)[C@H](N)c3ccc(O)cc3)C(=O)N2[C@H]1C(=O)O.O=C(O)[C@H]1/C(=C/CO)O[C@@H]2CC(=O)N21	8 µg/mL	2 µg/mL	2 µg/mL	2 µg/mL	2 µg/mL	–	–	–	–	–	–	–	–
CC1(C)S[C@@H]2[C@H](NC(=O)[C@H](N)c3ccc(O)cc3)C(=O)N2[C@H]1C(=O)O.CC1(C)[C@H](C(=O)O)N2C(=O)C[C@H]2S1(=O)=O	4 µg/mL	2 µg/mL	4 µg/mL	4 µg/mL	2 µg/mL	21 mg/kg	46 mg/kg	15 mg/kg	160 mg/kg	–	–	–	–
CC1(C)C(C(=O)O)N2C(=O)C(Cl)C2S1(=O)=O (stereo not drawn)	–	–	–	–	–	–	–	–	–	25 µg/mL	> 100 µg/mL	–	–
COc1cccc(OC)c1C(=O)N[C@@H]1C(=O)N2[C@@H](C(=O)O)C(C)(C)S(=O)(=O)[C@H]12	–	–	–	–	–	–	–	–	–	125 µg/mL	> 100 µg/mL	–	–
CC1(C)S[C@@H]2[C@H](NC(=O)[C@H](N)c3ccc(O)cc3)C(=O)N2[C@H]1C(=O)O.C[C@]1(CCl)[C@H](C(=O)[O-])N2C(=O)C[C@H]2S1(=O)=O.[K+] [AMOXACILLIN +BL-P2013]	2 µg/mL	1 µg/mL	2 µg/mL	2 µg/mL	1 µg/mL	34 mg/kg	16 mg/kg	24 mg/kg	72 mg/kg	–	–	–	–
CC1(C)S[C@@H]2[C@H](NC(=O)[C@H](N)c3ccc(O)cc3)C(=O)N2[C@H]1C(=O)O [AMOXICILLIN]	125 µg/mL (≈ 342 µM)	> 125 µg/mL	63 µg/mL (≈ 172 µM)	125 µg/mL (≈ 342 µM)	> 125 µg/mL	> 200 mg/kg	> 200 mg/kg	> 800 mg/kg	> 800 mg/kg	–	–	–	–
C[C@]1(CCl)[C@H](C(=O)[O-])N2C(=O)C[C@H]2S1(=O)=O.[K+] [BL-P2013]	> 125 µg/mL	125 µg/mL	> 125 µg/mL	125 µg/mL	125 µg/mL	> 200 mg/kg	> 200 mg/kg	> 200 mg/kg	> 200 mg/kg	3.1 µg/mL	3.1 µg/mL	12.5 µg/mL	–
O=C(O)[C@H]1/C(=C/CO)O[C@@H]2CC(=O)N21 [CLAVULANIC ACID]	32 µg/mL (≈ 161 µM)	32 µg/mL (≈ 161 µM)	32 µg/mL (≈ 161 µM)	32 µg/mL (≈ 161 µM)	32 µg/mL (≈ 161 µM)	–	–	–	–	0.1 µg/mL	0.4 µg/mL	6.3 µg/mL	–
CC1(C)[C@H](C(=O)O)N2C(=O)C[C@H]2S1(=O)=O [SULBACTAM]	> 125 µg/mL	> 125 µg/mL	125 µg/mL (≈ 536 µM)	> 125 µg/mL	> 125 µg/mL	> 200 mg/kg	> 200 mg/kg	–	> 200 mg/kg	1.6 µg/mL	12.5 µg/mL	12.5 µg/mL	> 200 mg/kg
